Experimental data published in ChEMBL document CHEMBL3286116, “Synthesis, biological evaluation and structure-activity correlation study of a series of imidazol-based compounds as Candida albicans inhibitors” (Eur J Med Chem, 2014).
≈ marks a conversion by molar mass, not a printed value.

Legend:
Format in all cases: functional
[1] = tested on: Trichophyton mentagrophytes; assay: Antifungal activity against Trichophyton mentagrophytes PMC 6552 after 72 hrs by CLSI broth microdilution method; details: PMC 6552, 72 h
Procedure, shortened: (§1)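 Dermatophytes tested by CLSI broth microdilution for filamentous fungi (M38-A2). Serial two-fold dilutions of DMSO-dissolved compound in RPMI 1640, final 0.125–64. Inoculum was 0.4–5 × 10^4 CFU mL−1, incubated at 35 °C and read at 72 h. MIC80 is the lowest concentration giving ≥80% growth inhibition versus growth control. Median of five replicates, plus geometric mean.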

Candida parapsilosis [2] = assay: Antifungal activity against Candida parapsilosis DSM 11224 after 48 hrs by CLSI broth microdilution method; details: Lodderomyces parapsilosis, DSM 11224, 48 h
Procedure, shortened: (§2)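 Yeast CLSI broth microdilution (M27-A3). Compounds dissolved in DMSO at 100× the top test concentration, then diluted as serial two-fold dilutions in RPMI 1640 to final 0.125–64. Inoculum was 1.0–1.5 × 10^3 cells mL−1, incubated at 35 °C and read for growth at 48 h. MIC is the lowest concentration giving ≥50% growth inhibition versus growth control. Reported as the median of five replicates and as the geometric mean.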

Candida tropicalis [3] = assay: Antifungal activity against Candida tropicalis PMC 0910 after 48 hrs by CLSI broth microdilution method; details: PMC 0910, 48 h; procedure, shortened: as §2
Nakaseomyces glabratus [4] = assay: Antifungal activity against Candida glabrata PMC 0805 after 48 hrs by CLSI broth microdilution method; details: PMC 0805, 48 h; procedure, shortened: as §2
Cryptococcus neoformans [5] = assay: Antifungal activity against Cryptococcus neoformans PMC 2102 after 72 hrs by CLSI broth microdilution method; details: PMC 2102, 72 h
Procedure, shortened: (§3)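 Cryptococcus neoformans tested by CLSI broth microdilution in RPMI 1640, with serial two-fold dilutions from DMSO stocks at 100× the top concentration, final 0.125–64. Inoculum was 1.0–1.5 × 10^3 cells mL−1 at 35 °C, with growth read at 72 h. MIC is the lowest concentration with ≥50% growth inhibition versus control. Median of five replicates, plus geometric mean.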

Nannizzia gypsea [6] = assay: Antifungal activity against Microsporum gypseum DSM 3824 after 72 hrs by CLSI broth microdilution method; details: DSM 3824, 72 h; procedure, shortened: as §1
[7] = tested on: Trichophyton mentagrophytes; assay: Antifungal activity against Trichophyton mentagrophytes PMC 6509 after 72 hrs by CLSI broth microdilution method; details: PMC 6509, 72 h; procedure, shortened: as §1
[8] = tested on: Trichophyton mentagrophytes; assay: Antifungal activity against Trichophyton mentagrophytes PMC 6515 after 72 hrs by CLSI broth microdilution method; details: PMC 6515, 72 h; procedure, shortened: as §1
Candida albicans [9] = assay: Antifungal activity against Candida albicans ATCC 10231 after 48 hrs by CLSI broth microdilution method; details: ATCC 10231, 48 h; procedure, shortened: as §2
Cryptococcus neoformans [10] = assay: Antifungal activity against Cryptococcus neoformans PMC 2107 after 72 hrs by CLSI broth microdilution method; details: PMC 2107, 72 h; procedure, shortened: as §3
[11] = tested on: Trichophyton mentagrophytes; assay: Antifungal activity against Trichophyton mentagrophytes PMC 6531 after 72 hrs by CLSI broth microdilution method; details: PMC 6531, 72 h; procedure, shortened: as §1
Nannizzia gypsea [12] = assay: Antifungal activity against Microsporum gypseum PMC 7303 after 72 hrs by CLSI broth microdilution method; details: PMC 7303, 72 h; procedure, shortened: as §1
Cryptococcus neoformans [13] = assay: Antifungal activity against Cryptococcus neoformans DSM 11959 after 72 hrs by CLSI broth microdilution method; details: DSM 11959, 72 h; procedure, shortened: as §3
Cryptococcus neoformans [14] = assay: Antifungal activity against Cryptococcus neoformans PMC 2123 after 72 hrs by CLSI broth microdilution method; details: PMC 2123, 72 h; procedure, shortened: as §3
Candida albicans [15] = assay: Antifungal activity against Candida albicans ATCC 3153 after 48 hrs by CLSI broth microdilution method; details: ATCC 3153, 48 h; procedure, shortened: as §2
Candida albicans [16] = assay: Antifungal activity against Candida albicans ATCC 10261 after 48 hrs by CLSI broth microdilution method; details: ATCC 10261, 48 h; procedure, shortened: as §2
Pichia kudriavzevii [17] = assay: Antifungal activity against Candida krusei DSM 6128 after 48 hrs by CLSI broth microdilution method; details: DSM 6128, 48 h; procedure, shortened: as §2
Nakaseomyces glabratus [18] = assay: Antifungal activity against Candida glabrata PMC 0807 after 48 hrs by CLSI broth microdilution method; details: PMC 0807, 48 h; procedure, shortened: as §2
Candida albicans [19] = assay: Antifungal activity against Candida albicans ATCC 90028 after 48 hrs by CLSI broth microdilution method; details: ATCC 90028, 48 h; procedure, shortened: as §2
Cryptococcus neoformans [20] = assay: Antifungal activity against Cryptococcus neoformans PMC 2136 after 72 hrs by CLSI broth microdilution method; details: PMC 2136, 72 h; procedure, shortened: as §3
Candida albicans [21] = assay: Antifungal activity against Candida albicans ATCC 76615 after 48 hrs by CLSI broth microdilution method; details: ATCC 76615, 48 h; procedure, shortened: as §2
Candida albicans [22] = assay: Antifungal activity against Candida albicans ATCC 24433 after 48 hrs by CLSI broth microdilution method; details: ATCC 24433, 48 h; procedure, shortened: as §2
Candida albicans [23] = assay: Antifungal activity against Candida albicans PMC 1011 after 48 hrs by CLSI broth microdilution method; details: PMC 1011, 48 h; procedure, shortened: as §2
Cryptococcus neoformans [24] = assay: Antifungal activity against Cryptococcus neoformans PMC 2111 after 72 hrs by CLSI broth microdilution method; details: PMC 2111, 72 h; procedure, shortened: as §3
[25] = tested on: Trichophyton mentagrophytes; assay: Antifungal activity against Trichophyton mentagrophytes PMC 6503 after 72 hrs by CLSI broth microdilution method; details: PMC 6503, 72 h; procedure, shortened: as §1
Cryptococcus neoformans [26] = assay: Antifungal activity against Cryptococcus neoformans PMC 2103 after 72 hrs by CLSI broth microdilution method; details: PMC 2103, 72 h; procedure, shortened: as §3
Cryptococcus neoformans [27] = assay: Antifungal activity against Cryptococcus neoformans PMC 2115 after 72 hrs by CLSI broth microdilution method; details: PMC 2115, 72 h; procedure, shortened: as §3
Candida parapsilosis [28] = assay: Antifungal activity against Candida parapsilosis ATCC 22019 after 48 hrs by CLSI broth microdilution method; details: Lodderomyces parapsilosis, ATCC 22019, 48 h; procedure, shortened: as §2
Nannizzia gypsea [29] = assay: Antifungal activity against Microsporum gypseum PMC 7331 after 72 hrs by CLSI broth microdilution method; details: PMC 7331, 72 h; procedure, shortened: as §1
Candida tropicalis [30] = assay: Antifungal activity against Candida tropicalis DSM 11953 after 48 hrs by CLSI broth microdilution method; details: DSM 11953, 48 h; procedure, shortened: as §2
Pichia kudriavzevii [31] = assay: Antifungal activity against Candida krusei PMC 0613 after 48 hrs by CLSI broth microdilution method; details: PMC 0613, 48 h; procedure, shortened: as §2
Candida albicans [32] = assay: Antifungal activity against Candida albicans ATCC 20891 after 48 hrs by CLSI broth microdilution method; details: ATCC 20891, 48 h; procedure, shortened: as §2
[33] = tested on: Trichophyton mentagrophytes; assay: Antifungal activity against Trichophyton mentagrophytes DSM 4870 after 72 hrs by CLSI broth microdilution method; details: DSM 4870, 72 h; procedure, shortened: as §1

Row | MIC80 [1] [µg/mL] | MIC50 (Candida parapsilosis [2]) [µg/mL] | MIC50 (Candida tropicalis [3]) [µg/mL] | MIC50 (Nakaseomyces glabratus [4]) [µg/mL] | MIC50 (Cryptococcus neoformans [5]) [µg/mL] | MIC80 (Nannizzia gypsea [6]) [µg/mL] | MIC80 [7] [µg/mL] | MIC80 [8] [µg/mL] | MIC50 (Candida albicans [9]) [µg/mL] | MIC50 (Cryptococcus neoformans [10]) [µg/mL] | MIC80 [11] [µg/mL] | MIC80 (Nannizzia gypsea [12]) [µg/mL] | MIC50 (Cryptococcus neoformans [13]) [µg/mL] | MIC50 (Cryptococcus neoformans [14]) [µg/mL] | MIC50 (Candida albicans [15]) [µg/mL] | MIC50 (Candida albicans [16]) [µg/mL] | MIC50 (Pichia kudriavzevii [17]) [µg/mL] | MIC50 (Nakaseomyces glabratus [18]) [µg/mL] | MIC50 (Candida albicans [19]) [µg/mL] | MIC50 (Cryptococcus neoformans [20]) [µg/mL] | other results | Structure (SMILES)
1 | 32 (≈ 72.8 µM) | 4 (≈ 9.1 µM) | 32 (≈ 72.8 µM) | 64 (≈ 146 µM) | 32 (≈ 72.8 µM) | 64 (≈ 146 µM) | 64 (≈ 146 µM) | 64 (≈ 146 µM) | 32 (≈ 72.8 µM) | 16 (≈ 36.4 µM) | 64 (≈ 146 µM) | 32 (≈ 72.8 µM) | 16 (≈ 36.4 µM) | 128 (≈ 291 µM) | 16 (≈ 36.4 µM) | 8 (≈ 18.2 µM) | 64 (≈ 146 µM) | 64 (≈ 146 µM) | 8 (≈ 18.2 µM) | 16 (≈ 36.4 µM) | MIC50 (Candida albicans [21]): 128 µg/mL (≈ 291 µM); MIC50 (Candida albicans [22]): 32 µg/mL (≈ 72.8 µM); MIC50 (Candida albicans [23]): 8 µg/mL (≈ 18.2 µM); MIC50 (Cryptococcus neoformans [24]): 16 µg/mL (≈ 36.4 µM); MIC80 [25]: 32 µg/mL (≈ 72.8 µM); MIC50 (Cryptococcus neoformans [26]): 8 µg/mL (≈ 18.2 µM); MIC50 (Cryptococcus neoformans [27]): 64 µg/mL (≈ 146 µM); MIC50 (Candida parapsilosis [28]): 16 µg/mL (≈ 36.4 µM); MIC80 (Nannizzia gypsea [29]): 32 µg/mL (≈ 72.8 µM); MIC50 (Candida tropicalis [30]): 128 µg/mL (≈ 291 µM); MIC50 (Pichia kudriavzevii [31]): 16 µg/mL (≈ 36.4 µM); MIC50 (Candida albicans [32]): 8 µg/mL (≈ 18.2 µM); MIC80 [33]: 64 µg/mL (≈ 146 µM) | O=C(OC(Cn1ccnc1)c1ccc(F)cc1)N1CCN(c2ccc([N+](=O)[O-])cc2)CC1 (stereo unspecified)
2 | 128 (≈ 246 µM) | 2 (≈ 3.85 µM) | 32 (≈ 61.5 µM) | 2 (≈ 3.85 µM) | 2 (≈ 3.85 µM) | 128 (≈ 246 µM) | 128 (≈ 246 µM) | 128 (≈ 246 µM) | 32 (≈ 61.5 µM) | 1 (≈ 1.92 µM) | 128 (≈ 246 µM) | 64 (≈ 123 µM) | 1 (≈ 1.92 µM) | 2 (≈ 3.85 µM) | 64 (≈ 123 µM) | 64 (≈ 123 µM) | 2 (≈ 3.85 µM) | 4 (≈ 7.69 µM) | 32 (≈ 61.5 µM) | 2 (≈ 3.85 µM) | MIC50 (Candida albicans [21]): 32 µg/mL (≈ 61.5 µM); MIC50 (Candida albicans [22]): 64 µg/mL (≈ 123 µM); MIC50 (Candida albicans [23]): 32 µg/mL (≈ 61.5 µM); MIC50 (Cryptococcus neoformans [24]): 1 µg/mL (≈ 1.92 µM); MIC80 [25]: 128 µg/mL (≈ 246 µM); MIC50 (Cryptococcus neoformans [26]): 1 µg/mL (≈ 1.92 µM); MIC50 (Cryptococcus neoformans [27]): 2 µg/mL (≈ 3.85 µM); MIC50 (Candida parapsilosis [28]): 4 µg/mL (≈ 7.69 µM); MIC80 (Nannizzia gypsea [29]): 128 µg/mL (≈ 246 µM); MIC50 (Candida tropicalis [30]): 16 µg/mL (≈ 30.8 µM); MIC50 (Pichia kudriavzevii [31]): 1 µg/mL (≈ 1.92 µM); MIC50 (Candida albicans [32]): 32 µg/mL (≈ 61.5 µM); MIC80 [33]: 128 µg/mL (≈ 246 µM) | O=C(Nc1ccc(N2CCN(c3ccc(Cl)cc3)CC2)cc1)O[C@H](Cn1ccnc1)c1ccc(F)cc1
